Assay results of several laboratories.
Lines come from different studies, so protocols differ.
EGFR L861Q: Epidermal growth factor receptor (EGFR, Homo sapiens, UniProt P00533, L861Q)
EGFR T790M: Epidermal growth factor receptor (EGFR, Homo sapiens, UniProt P00533, T790M)
EGFR L858R: Epidermal growth factor receptor (EGFR, Homo sapiens, UniProt P00533, L858R)
EGFR G719C: Epidermal growth factor receptor (EGFR, Homo sapiens, UniProt P00533, G719C)
EGFR del752-759: Epidermal growth factor receptor (EGFR, Homo sapiens, UniProt P00533, del752-759)
EGFR del747-752/P753S: Epidermal growth factor receptor (EGFR, Homo sapiens, UniProt P00533, del747-752/P753S)
EGFR: Epidermal growth factor receptor (EGFR, Homo sapiens, UniProt P00533)
EGFR del746-750: Epidermal growth factor receptor (EGFR, Homo sapiens, UniProt P00533, del746-750)

Cc1c(C(=O)O)cc(-c2ccc(C3CCNCC3)cc2)c2ccc(-c3ccc(C(F)(F)F)cc3)cc12 — remaining binding (EGFR L861Q; cell-free assay; competition with immobilised ligand; 1 µM): 100%
O=C(c1ccc(Nc2ncc(Cl)c(-c3ccc(Cl)s3)n2)cc1)N1CCC(N2CCCC2)CC1 — remaining binding (EGFR T790M; binding; competition with immobilised ligand; 1 µM): 63%
Nc1ncc2c(n1)-c1c([nH]c3ccc(C#CC4CC4)cc13)CCCC2 — remaining binding (EGFR L858R; binding; competition with immobilised ligand; 1 µM): 100%
O=c1nc(-c2ccccn2)sc2ccccc12 — remaining binding (EGFR G719C; cell-free assay; competition with immobilised ligand; 1 µM): 77%
c1cnn2ncc(-c3ccnc(N4CCC45COC5)n3)c2c1 — remaining binding (EGFR del752-759; binding; 1 µM): 67%
C[C@H](c1ccnc(Nc2nc3ccc(-c4cc(N(C)C)ncn4)cc3[nH]2)c1)N1CCN(C(=O)CC(F)(F)F)CC1 — remaining binding (EGFR del747-752/P753S; cell-free assay; competition with immobilised ligand; 0.1 µM): 69%
CN(C)c1ncc(F)c(-c2cnn3ncccc23)n1 — remaining binding (EGFR; binding; 1 µM): 82%
O=C(Nc1c[nH]nc1C(=O)NC1CCNCC1)c1cc(F)cc(F)c1 — remaining binding (EGFR L858R; binding; competition with immobilised ligand; 1 µM): 90%
O=C(NCCCN1CCOCC1)c1ccc(Nc2nccc(-c3cc4ccccc4s3)n2)cc1 — remaining binding (EGFR L861Q; binding; competition with immobilised ligand; 1 µM): 99%
CC(=O)c1c(NS(C)(=O)=O)c2cc(-c3ccc(Cl)cc3)c(-c3ccc(Cl)cc3Cl)nc2n(C)c1=O — remaining binding (EGFR L861Q; cell-free assay; competition with immobilised ligand; 1 µM): 100%
COc1cnc(Nc2cccc(S(N)(=O)=O)c2)nc1N1CCN(c2ccccc2)CC1 — remaining binding (EGFR del746-750; binding; competition with immobilised ligand; 1 µM): 90%
CCN1CCN(Cc2ccc(C(=O)Nc3ccc(C)c(Oc4ccc5c(c4)CC(=O)N5)c3)cc2C(F)(F)F)CC1 — remaining binding (EGFR del746-750; binding; competition with immobilised ligand; 1 µM): 99%
O=C(NCCCN1CCOCC1)c1ccc(Nc2ncc(Cl)c(-c3ccc(Cl)s3)n2)cc1 — remaining binding (EGFR del747-752/P753S; binding; competition with immobilised ligand; 1 µM): 98%
N[C@@H]1CCN(c2nccc(-c3cnn4ncccc34)n2)C1 — remaining binding (EGFR T790M; binding; 1 µM): 100%
c1ccc(N2CCN(Cc3nc4ccccc4[nH]3)CC2)nc1 — remaining binding (EGFR L858R; cell-free assay; competition with immobilised ligand; 1 µM): 100%
CC1CCCN1c1nccc(-c2cnn3ncccc23)n1 (centres unmarked) — remaining binding (EGFR T790M; binding; 1 µM): 100%
Cn1nc(C(=O)NCc2ccc(C(=O)O)cc2)cc1-c1ccc2[nH]ccc2c1 — remaining binding (EGFR L861Q; cell-free assay; competition with immobilised ligand; 0.1 µM): 69%
CN(c1nccc(-c2cnn3ncccc23)n1)C1CC1 — remaining binding (EGFR del752-759; binding; 1 µM): 100%
CO[C@@H](C)c1c(Nc2ccc([C@@H](N(C)C(=O)C3CCS(=O)(=O)CC3)C(F)(F)F)cc2)cnc2cc(Cl)nn12 — remaining binding (Epidermal growth factor receptor (EGFR, Homo sapiens, UniProt P00533, G719S); cell-free assay; competition with immobilised ligand; 1 µM): 96%
CN(C)c1nccc(-c2cnc3ncccn23)n1 — remaining binding (EGFR G719C; binding; 1 µM): 100%
c1cncc(-c2cccc(Nc3nccc(NC4CCCCC4)n3)c2)c1 — remaining binding (EGFR; binding; competition with immobilised ligand; 10 µM): 56%
O=C(c1ccc(Nc2nccc(-c3cc4ccccc4s3)n2)cc1)N1CCC(N2CCCC2)CC1 — remaining binding (EGFR L858R; binding; competition with immobilised ligand; 1 µM): 100%
C[C@@H]1CCN(c2nccc(-c3cnn4ncccc34)n2)C1 — remaining binding (EGFR T790M; binding; 1 µM): 79%
